Consider 26 molecules from ChEMBL document CHEMBL2396601, “Synthesis and antiprotozoal activity of dicationic m-terphenyl and 1,3-dipyridylbenzene derivatives” (J Med Chem, 2013).

Activity calls are given as the source filed them. The calls are words filed in the database; no cut-off is given here.

Data set [1] in a line: Selectivity index, ratio of IC50 for rat L6 cells to IC50 for Plasmodium falciparum K1. The following applies: for selectivity ratio: L6 cells, read-out: Ratio IC50. The class given is toxicity, cell-based. The procedure, abridged: (§1)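 Selectivity index is IC50 against L6 rat myoblast cells divided by IC50 against the named parasite.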
The subject of a further data set is Trypanosoma cruzi. The experiment in a line: Antiprotozoal activity against intracellular amastigote form of Trypanosoma cruzi Tulahuen C2C4 expressing LacZ infected in rat L6 cells after 48 hrs. It counts as functional, organism-based. The following applies: Tulahuen C2C4, L6, 48 h. The procedure, abridged:
(§2)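 Uses T. b. rhodesiense STIB900, T. cruzi Tulahuen C2C4 LacZ intracellular amastigotes, or L6 rat myoblasts depending on line.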

The subject of the next data set is Plasmodium falciparum. As to the kind of experiment: Antiprotozoal activity against chloroquine-resistant Plasmodium falciparum K1 after 48 hrs by [3H]-hypoxanthine incorporation assay. The class given is functional, organism-based. Conditions: Plasmodium falciparum, K1.
The test system of the next data set is L6. As to the kind of experiment: Cytotoxicity against rat L6 cells after 72 hrs by Alamar Blue assay. The class given is cell-based. The following applies: L6, 72 h. The procedure, abridged:
as §2
Background: Resazurin is reduced to fluorescent resorufin, in cell work by metabolically active cells.

Data set [2] in a line: Selectivity index, ratio of IC50 for rat L6 cells to IC50 for Trypanosoma brucei rhodesiense STIB900. It counts as toxicity, cell-based. Conditions: for selectivity ratio: L6 cells, read-out: Ratio IC50. Put shortly:
as §1

Data set [3] relates to Trypanosoma brucei rhodesiense. As to the kind of experiment: Antiprotozoal activity against Trypanosoma brucei rhodesiense STIB900 after 72 hrs by Alamar Blue assay. The class given is functional, organism-based. Conditions: Trypanosoma brucei, STIB900, 72 h. Put shortly:
as §2

Data set [4] relates to Trypanosoma brucei rhodesiense. The experiment in a line: Antiprotozoal activity against Trypanosoma brucei rhodesiense STIB900 infected in NMRI mouse assessed as host mean survival days at 5 mg/kg, ip qd for 4 days. The following applies: route intraperitoneal. It counts as functional. The procedure, abridged:
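Acute-stage HAT mouse model infected with STIB900. Cure means survival to 60 days after infection with no parasitemia relapse. Mean survival days are counted from infection and use every mouse: relapsed mice, plus cured mice entered as >60 days.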

The nature of data set [5]: Selectivity index, ratio of IC50 for rat L6 cells to IC50 for Trypanosoma cruzi Tulahuen C2C4. The class given is toxicity, cell-based. The following applies: read-out: Ratio IC50. The procedure, abridged:
as §1

Data set [6] deals with Trypanosoma brucei rhodesiense. As to the kind of experiment: Antiprotozoal activity against Trypanosoma brucei rhodesiense STIB900 infected in NMRI mouse assessed as reduction of parasitemia relapse at 5 mg/kg, ip qd for 4 days. The class given is functional, organism-based. On the set-up: dose 5 mg/kg. Put shortly:
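Mouse model of acute (early) stage HAT with T. b. rhodesiense STIB900, groups of 4 mice. Amidines dosed intraperitoneally, 4 daily doses of 5 mg/kg or single doses; prodrugs dosed orally, 4 daily doses of 25 mg/kg. Cure means survival to 60 days after infection with no parasitemia relapse. Mean survival days counts all mice, with cured mice scored as >60 days.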

A word on the IC50: it is the concentration that gives 50% inhibition. Low values mean greater potency, high ones weaker potency. As for `CC1(C)CN=C(c2ccc(-c3cc(-c4ccc(C5=NCC(C)(C)CN5)cc4)cc([N+](=O)[O-])c3)cc2)NC1`, the selectivity ratio is over 46800 in data set [1] and over 217 in data set [2]. Also, the IC50 in the data set on Trypanosoma cruzi was over 150000 nM; in the data set with Plasmodium falciparum, 3 nM; with L6, over 150000 nM; in [3] it was 692 nM.

For `N=C(N)c1ccc(OCCCCCOc2ccc(C(=N)N)cc2)cc1` [PENTAMIDINE], in data set [4], the MSD was over 38 days.

Consider `Cl.Cl.N=C(N)c1ccc(-c2cc(O)cc(-c3ccc(C(=N)N)cc3)c2)cc1`, for which the selectivity ratio was over 3950 in [1], over 37500 in [2] and under 1 in [5]. The IC50 in the data set with Trypanosoma cruzi is over 150000 nM; in the data set with Plasmodium falciparum it was 38 nM; in the data set on L6, over 150000 nM; in [3], 4 nM. In addition, the MSD in data set [4] was over 41.25 days.

As to `Cl.Cl.N=C(N)c1cccc(-c2cccc(-c3cccc(C(=N)N)c3)c2)c1`, the selectivity ratio in data set [1] stood at 3320; in data set [2] it was 2270; in [5], 4. Besides, the IC50 with Trypanosoma cruzi came to 35000 nM; in the data set with Plasmodium falciparum, 38 nM; in the data set on L6 it was 125000 nM; in data set [3], 55 nM. In addition, the outcome in data set [6] was inactive. Besides, the MSD in [4] worked out at 18.5 days.

As for `O=C(Cn1ccnc1[N+](=O)[O-])NCc1ccccc1` [BENZNIDAZOLE], the figures for the IC50 with Trypanosoma cruzi and in the data set on L6 were 1300 nM and over 150000 nM, respectively. Moreover, in [5], the selectivity ratio is 115.

Molecule `CCN(CC)CCCC(C)Nc1ccnc2cc(Cl)ccc12` (centres undefined) [CHLOROQUINE] gave an IC50 in the data set with L6 of 76500 nM.

Turning to `N=C(N)c1cncc(-c2cccc(-c3cncc(C(=N)N)c3)c2)c1`, the selectivity ratio was over 2580 in data set [1] and over 285 in data set [2]. The IC50 in the data set on Trypanosoma cruzi is over 150000 nM; with Plasmodium falciparum it was 58 nM; with L6, over 150000 nM; in data set [3], 527 nM.

Take `COc1cc(-c2ccc(C(=N)N)cc2)cc(-c2ccc(C(=N)N)cc2)c1.Cl.Cl`: the selectivity ratio in data set [1] was 693; in data set [2], 7270; in [5], under 1. For the same molecule, the IC50 came to 59100 nM in the data set with Trypanosoma cruzi, 48 nM in the data set on Plasmodium falciparum, 33000 nM in the data set on L6 and 5 nM in data set [3]. In addition, the MSD in data set [4] is over 38 days.

In the case of `Cl.Cl.Cl.N=C(N)c1ccc(-c2cc(Cl)cc(-c3ccc(C(=N)N)cc3)c2)cc1`, the selectivity ratio in [1] is 561; in data set [2] it was 700; in [5] it was under 1. Also, the IC50 worked out at 65500 nM in the data set with Trypanosoma cruzi, 39 nM with Plasmodium falciparum, 21900 nM with L6 and 31 nM in [3]. Moreover, the outcome in [6] was inactive. In addition, the MSD in data set [4] is 15.25 days.

`CC(C)NC(=N)c1ccc(-c2cccc(-c3ccc(C(=N)NC(C)C)cc3)c2)cc1.Cl.Cl`: the figures for the selectivity ratio in [1], in data set [2] and in data set [5] were 6580, 2160 and under 1, respectively. The IC50 in the data set on Trypanosoma cruzi was over 150000 nM; with Plasmodium falciparum, 16 nM; in the data set with L6, 102000 nM; in data set [3], 47 nM. Moreover, the outcome in data set [6] was inactive. Further, the MSD in data set [4] is 13.5 days.

Turning to `N=C(N)c1cccc(-c2cc(Cl)cc(-c3cccc(C(=N)N)c3)c2)c1`, the values for the selectivity ratio in data set [1], in data set [2] and in data set [5] were 944, 709 and under 1, respectively. The concentration for half-maximal inhibition (IC50) in the data set with Trypanosoma cruzi was 50200 nM; in the data set with Plasmodium falciparum it was 33 nM; in the data set with L6, 30900 nM; in [3], 44 nM.

On to `Cl.Cl.c1cc(-c2ccc(C3=NCCN3)cc2)cc(-c2ccc(C3=NCCN3)cc2)c1`, for which the selectivity ratio in data set [1] is 35; in data set [2], 37; in data set [5], under 1. Further, the concentration for half-maximal inhibition (IC50) with Trypanosoma cruzi worked out at 18900 nM; in the data set with Plasmodium falciparum it was 73 nM; with L6, 2550 nM; in data set [3], 68 nM. Also, the result in data set [6] was inactive. For the same molecule, in [4], the MSD was determined as 9.25 days.

For the molecule `COc1cc(-c2cccc(C(=N)N)c2)cc(-c2cccc(C(=N)N)c2)c1.Cl.Cl`, the selectivity ratio in data set [1] was found to be 4960; in [2], 4700; in data set [5] it was 2. Further, the IC50 stood at 55900 nM in the data set with Trypanosoma cruzi, 28 nM with Plasmodium falciparum, 137000 nM in the data set with L6 and 29 nM in data set [3]. In data set [6], the result was inactive. Also, in [4], the MSD came to 10 days.

Turning to `CC(=O)O.N=C(N)c1ccc(-c2cccc(-c3ccc(C(=N)N)cn3)c2)nc1`, the “Ratio IC50” value in data set [1] (l6) is over 3339; in [2] (l6) it was over 6856. In addition, the IC50 in the data set on Trypanosoma cruzi was over 150000 nM; with Plasmodium falciparum, 45 nM; with L6 it was over 150000 nM; in data set [3], 22 nM. Moreover, the MSD in [4] is over 60 days.

For `c1cc(C2=NCCN2)cc(-c2cccc(-c3cccc(C4=NCCN4)c3)c2)c1`, the selectivity ratio came to 51 in data set [1], 20 in [2] and 2 in data set [5]. The IC50 was 20400 nM in the data set with Trypanosoma cruzi, 619 nM in the data set with Plasmodium falciparum, 31700 nM in the data set on L6 and 1600 nM in data set [3].

Turning to `N=C(N)c1ccnc(-c2cccc(-c3cc(C(=N)N)ccn3)c2)c1`, the selectivity ratio is over 1940 in data set [1] and over 128 in data set [2]. In addition, the 50% inhibitory concentration (IC50) in the data set with Trypanosoma cruzi was over 150000 nM; with Plasmodium falciparum it was 77 nM; in the data set on L6, over 150000 nM; in [3] it was 1170 nM.

In the case of `Cl.Cl.N=C(N)c1ccc(-c2cc(N)cc(-c3ccc(C(=N)N)cc3)c2)cc1`, the results for the selectivity ratio in data set [1], in data set [2] and in data set [5] were over 1100, over 39800 and over 1, respectively. Besides, the IC50 in the data set with Trypanosoma cruzi was 149000 nM; in the data set with Plasmodium falciparum, 136 nM; with L6, over 150000 nM; in [3] it was 4 nM. For the same molecule, the outcome in data set [6] was inactive. Moreover, in data set [4], the MSD is over 35 days.

As for `Cl.Cl.N=C(N)c1ccc(-c2cccc(-c3cccc(C(=N)N)c3)c2)cc1`, the selectivity ratio worked out at 1950 in data set [1], 544 in data set [2] and 1 in data set [5]. For the same molecule, the IC50 was 27100 nM in the data set on Trypanosoma cruzi, 15 nM in the data set with Plasmodium falciparum, 28500 nM in the data set on L6 and 52 nM in [3]. The result in data set [6] was inactive. In addition, in [4], the MSD is 34.75 days.

Take `CC(C)NC(=N)c1cccc(-c2cccc(-c3cccc(C(=N)NC(C)C)c3)c2)c1`: the selectivity ratio in [1] is over 4190; in data set [2], over 243; in data set [5], over 1. Also, the IC50 is 141000 nM in the data set on Trypanosoma cruzi, 31 nM in the data set on Plasmodium falciparum, over 150000 nM in the data set on L6 and 617 nM in [3].

Regarding `N=C(N)c1ccc(-c2ccc(-c3ccc(C(=N)N)cc3)o2)cc1` [FURAMIDINE], the IC50 in the data set on Trypanosoma cruzi came to 23300 nM; with Plasmodium falciparum it was 14 nM; in data set [3] it was 3 nM. The MSD in [4] is over 46 days.

For the molecule `Nc1nc(N)nc(Nc2ccc([As]3SCC(CO)S3)cc2)n1` (centres undefined) [MELARSOPROL], the outcome in [6] was Active. The MSD in data set [4] is over 60 days.

Turning to `C[C@@H]1CC[C@H]2[C@@H](C)C(=O)O[C@@H]3O[C@@]4(C)CC[C@@H]1[C@]32OO4` [ARTEMISININ], the selectivity ratio in data set [1] worked out at 34900. The figures for the IC50 with Plasmodium falciparum and with L6 were 4 nM and 150000 nM, respectively.

For the molecule `CC1(C)CN=C(c2cccc(-c3cccc(-c4cccc(C5=NCC(C)(C)CN5)c4)c3)c2)NC1`, the selectivity ratio in data set [1] was 9500; in data set [2], 70; in [5], 1. Further, the IC50 in the data set on Trypanosoma cruzi turned out to be 45400 nM; with Plasmodium falciparum, 6 nM; in the data set on L6, 56600 nM; in [3] it was 809 nM.

Regarding `CC1(C)CN=C(c2ccc(-c3cccc(-c4ccc(C5=NCC(C)(C)CN5)cc4)c3)cc2)NC1`, the selectivity ratio in data set [1] is 49300; in data set [2] it was 871; in [5], under 1. Moreover, the IC50 with Trypanosoma cruzi is 151000 nM; with Plasmodium falciparum, 2 nM; with L6, 122000 nM; in data set [3], 140 nM.

For `Cl.Cl.N=C(N)c1ccc(-c2cc(-c3ccc(C(=N)N)cc3)cc([N+](=O)[O-])c2)cc1`, the selectivity ratio is over 8380 in data set [1], over 7480 in data set [2] and over 2 in [5]. In addition, the IC50 with Trypanosoma cruzi is 57200 nM; in the data set with Plasmodium falciparum, 18 nM; in the data set with L6, over 150000 nM; in data set [3], 20 nM. For the same molecule, in [6], the outcome was inactive. Further, the MSD in data set [4] stood at 20 days.

`N=C(N)c1ccc(-c2cc(Cl)cc(-c3cccc(C(=N)N)c3)c2)cc1`: the selectivity ratio in [1] is 1250; in data set [2], 130; in data set [5] it was under 1. The IC50 in the data set on Trypanosoma cruzi amounted to 46600 nM; with Plasmodium falciparum it was 10 nM; with L6, 12700 nM; in [3], 97 nM.
